Laboratory results from ChEMBL document CHEMBL3272249, “Esters of N-tert-butylarterenol. Long-acting new bronchodilators with reduced cardiac effects” (J Med Chem, 1976).

Tests used:
Canis familiaris [1] = experiment: Bronchodilator activity in dog assessed as degree of inhibition of carbachol or histamine-induced bronchoconstriction at 160 mg/kg, id relative to control; format: functional; conditions: Canis lupus familiaris, route intraduodenal
Outline: (§1)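 Anesthetized dogs, trachea cannulated with a nonbreathing valve. Bronchoconstriction induced by iv carbachol (2–4 μg/kg) or histamine diphosphate (20–50 μg/kg) in separate animals, and airway pressure recorded by transducer. Drug stocks were made fresh in distilled water, diluted in saline and kept on ice. Read-out was percent inhibition of control constriction, averaged over at least three dogs per dose at the higher dose. Carbachol and histamine data were combined.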

Canis familiaris [2] = experiment: Bronchodilator activity in dog assessed as degree of inhibition of carbachol or histamine-induced bronchoconstriction at 20 to 40 mg/kg, iv relative to control; format: functional, Canis lupus familiaris; conditions: dose mg/kg 20-40; outline: as §1
Canis familiaris [3] = experiment: Cardiotoxicity in spontaneously respiring dog assessed as degree of increase in heart rate at 20 to 40 mg/kg, iv relative to control; format: toxicity, organism-based, Canis lupus familiaris; design: dose 20-40 mg/kg, route intravenous; conditions: in vivo
Outline: (§2)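 Anesthetized, spontaneously respiring dogs. Heart rate was taken from a lead II EKG, and blood pressure from the right femoral artery by transducer. The increase in heart rate (beats/min) was scored on a graded scale with more than 4 dogs per dose, and its duration was recorded. Drugs were dissolved fresh in distilled water, diluted in physiological saline and kept on ice.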

Canis familiaris [4] = experiment: Cardiotoxicity in spontaneously respiring dog assessed as degree of increase in heart rate at 160 mg/kg, id relative to control; format: toxicity, organism-based, Canis lupus familiaris; design: dose 160 mg/kg, route intraduodenal; conditions: in vivo, other; outline: as §2
Canis familiaris [5] = experiment: Bronchodilator activity in dog assessed as time of inhibition of carbachol or histamine-induced bronchoconstriction at 160 mg/kg, id relative to control; format: functional, Canis lupus familiaris; conditions: route intraduodenal
Outline: (§3)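 Dog airway model: anesthetized, cannulated via a nonbreathing valve, with airway pressure changes recorded after iv carbachol (2–4 μg/kg) or histamine diphosphate (20–50 μg/kg) challenge, each agonist in different animals. Compounds were given iv, intraduodenally or intratracheally from fresh aqueous stocks diluted in saline. Duration (h) of inhibition of induced bronchoconstriction was followed, and the two agonist datasets were pooled.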

Canis familiaris [6] = experiment: Bronchodilator activity in dog assessed as degree of inhibition of carbachol or histamine-induced bronchoconstriction at 250 to 1000 mg/kg, it relative to control; format: functional, Canis lupus familiaris; conditions: dose mg/kg 250-1000; route endotracheal; outline: as §1
Canis familiaris [7] = experiment: Cardiotoxicity in spontaneously respiring dog assessed as time of increase in heart rate at 160 mg/kg, id relative to control; format: toxicity, organism-based, Canis lupus familiaris; design: dose 160 mg/kg, route intraduodenal; conditions: in vivo, other; outline: as §2
Canis familiaris [8] = experiment: Cardiotoxicity in spontaneously respiring dog assessed as time of increase in heart rate at 20 to 40 mg/kg, iv relative to control; format: toxicity, organism-based, Canis lupus familiaris; design: dose 20-40 mg/kg, route intravenous; conditions: in vivo; outline: as §2
Canis familiaris [9] = experiment: Bronchodilator activity in dog assessed as time of inhibition of carbachol or histamine-induced bronchoconstriction at 250 to 1000 mg/kg, it relative to control; format: functional, Canis lupus familiaris; conditions: dose mg/kg 250-1000; route endotracheal; outline: as §3
Canis familiaris [10] = experiment: Cardiotoxicity in spontaneously respiring dog assessed as degree of increase in heart rate at 250 to 1000 mg/kg, it relative to control; format: toxicity, organism-based, Canis lupus familiaris; design: dose 250-1000 mg/kg, route endotracheal; conditions: in vivo, inhaled_or_intranasal; outline: as §2
Canis familiaris [11] = experiment: Cardiotoxicity in spontaneously respiring dog assessed as time of increase in heart rate at 250 to 1000 mg/kg, it relative to control; format: toxicity, organism-based, Canis lupus familiaris; design: dose 250-1000 mg/kg, route endotracheal; conditions: in vivo, inhaled_or_intranasal; outline: as §2
Canis familiaris [12] = experiment: Bronchodilator activity in dog assessed as time of inhibition of carbachol or histamine-induced bronchoconstriction at 20 to 40 mg/kg, iv relative to control; format: functional, Canis lupus familiaris; conditions: dose mg/kg 20-40; outline: as §3
Canis familiaris [13] = experiment: Cardiotoxicity in spontaneously respiring dog assessed as time of increase in heart rate at 50 to 300 mg/kg, id relative to control; format: toxicity, organism-based, Canis lupus familiaris; design: dose 50-300 mg/kg, route intraduodenal; conditions: in vivo, other
Outline: (§4)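 Anesthetized, spontaneously respiring dogs. Heart rate monitored by lead II EKG; blood pressure from right femoral artery by pressure transducer. Rise in heart rate (beats/min) scored ±=5-15, +=20-40, ++=40-60, +++=>60, n>4/dose; duration of the rise in h. Drug stocks freshly made in distilled water, diluted in physiological saline, kept on ice.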

Canis familiaris [14] = experiment: Bronchodilator activity in dog assessed as time of inhibition of carbachol or histamine-induced bronchoconstriction at 150 to 300 mg/kg, it relative to control; format: functional, Canis lupus familiaris; conditions: dose mg/kg 150-300; route endotracheal
Outline: (§5)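 Dog with airway cannulated through a nonbreathing valve. Bronchoconstriction induced by iv carbachol (2–4 µg/kg) or histamine diphosphate (20–50 µg/kg); airway pressure recorded by pressure transducer. Each compound tested against both agonists in different animals, and results were combined and averaged. Bronchodilation = % inhibition of control constriction; degree scored as +, ++, +++ (20-45, 45-70, >70%) from higher dose, ≥3 dogs/dose; duration in h.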

Canis familiaris [15] = experiment: Bronchodilator activity in dog assessed as degree of inhibition of carbachol or histamine-induced bronchoconstriction at 0.35 to 2 mg/kg, iv relative to control; format: functional, Canis lupus familiaris; conditions: dose mg/kg 0.35-2; outline: as §5
Canis familiaris [16] = experiment: Bronchodilator activity in dog assessed as degree of inhibition of carbachol or histamine-induced bronchoconstriction at 50 to 300 mg/kg, id relative to control; format: functional, Canis lupus familiaris; conditions: dose mg/kg 50-300; route intraduodenal; outline: as §5
Canis familiaris [17] = experiment: Cardiotoxicity in spontaneously respiring dog assessed as degree of increase in heart rate at 0.35 to 2 mg/kg, iv relative to control; format: toxicity, organism-based, Canis lupus familiaris; design: dose 0.35-2 mg/kg, route intravenous; conditions: in vivo; outline: as §4
Canis familiaris [18] = experiment: Bronchodilator activity in dog assessed as time of inhibition of carbachol or histamine-induced bronchoconstriction at 50 to 300 mg/kg, id relative to control; format: functional, Canis lupus familiaris; conditions: dose mg/kg 50-300; route intraduodenal; outline: as §5
Canis familiaris [19] = experiment: Cardiotoxicity in spontaneously respiring dog assessed as degree of increase in heart rate at 150 to 300 mg/kg, it relative to control; format: toxicity, organism-based, Canis lupus familiaris; design: dose 150-300 mg/kg, route endotracheal; conditions: in vivo, inhaled_or_intranasal; outline: as §4
Canis familiaris [20] = experiment: Cardiotoxicity in spontaneously respiring dog assessed as time of increase in heart rate at 0.35 to 2 mg/kg, iv relative to control; format: toxicity, organism-based, Canis lupus familiaris; design: dose 0.35-2 mg/kg, route intravenous; conditions: in vivo; outline: as §4
Canis familiaris [21] = experiment: Bronchodilator activity in dog assessed as degree of inhibition of carbachol or histamine-induced bronchoconstriction at 150 to 300 mg/kg, it relative to control; format: functional, Canis lupus familiaris; conditions: dose mg/kg 150-300; route endotracheal; outline: as §5
Canis familiaris [22] = experiment: Bronchodilator activity in dog assessed as time of inhibition of carbachol or histamine-induced bronchoconstriction at 0.35 to 2 mg/kg, iv relative to control; format: functional, Canis lupus familiaris; conditions: dose mg/kg 0.35-2; outline: as §5
Canis familiaris [23] = experiment: Cardiotoxicity in spontaneously respiring dog assessed as degree of increase in heart rate at 50 to 300 mg/kg, id relative to control; format: toxicity, organism-based, Canis lupus familiaris; design: dose 50-300 mg/kg, route intraduodenal; conditions: in vivo, other; outline: as §4
Canis familiaris [24] = experiment: Cardiotoxicity in spontaneously respiring dog assessed as time of increase in heart rate at 150 to 300 mg/kg, it relative to control; format: toxicity, organism-based, Canis lupus familiaris; design: dose 150-300 mg/kg, route endotracheal; conditions: in vivo, inhaled_or_intranasal; outline: as §4
Canis familiaris [25] = experiment: Bronchodilator activity in dog assessed as degree of inhibition of carbachol or histamine-induced bronchoconstriction at 125 to 250 mg/kg, it relative to control; format: functional, Canis lupus familiaris; conditions: dose mg/kg 125-250; route endotracheal; outline: as §5
Canis familiaris [26] = experiment: Cardiotoxicity in spontaneously respiring dog assessed as time of increase in heart rate at 0.3 to 2 mg/kg, iv relative to control; format: toxicity, organism-based, Canis lupus familiaris; design: dose 0.3-2 mg/kg, route intravenous; conditions: in vivo; outline: as §2
Canis familiaris [27] = experiment: Cardiotoxicity in spontaneously respiring dog assessed as time of increase in heart rate at 50 to 240 mg/kg, id relative to control; format: toxicity, organism-based, Canis lupus familiaris; design: dose 50-240 mg/kg, route intraduodenal; conditions: in vivo, other
Outline: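 Anesthetized, spontaneously respiring dogs. Heart rate monitored by lead II EKG, with blood pressure taken from the right femoral artery by pressure transducer and recorded on a polygraph. Drug stocks made fresh in distilled water, diluted in physiological saline and kept on ice. Dosing was iv, id or it as listed. The duration of the heart-rate increase was recorded in h, with more than 4 dogs per dose.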

Canis familiaris [28] = experiment: Bronchodilator activity in dog assessed as time of inhibition of carbachol or histamine-induced bronchoconstriction at 125 to 250 mg/kg, it relative to control; format: functional, Canis lupus familiaris; conditions: dose mg/kg 125-250; route endotracheal; outline: as §5
Canis familiaris [29] = experiment: Cardiotoxicity in spontaneously respiring dog assessed as degree of increase in heart rate at 50 to 240 mg/kg, id relative to control; format: toxicity, organism-based, Canis lupus familiaris; design: dose 50-240 mg/kg, route intraduodenal; conditions: in vivo, other; outline: as §2
Canis familiaris [30] = experiment: Bronchodilator activity in dog assessed as degree of inhibition of carbachol or histamine-induced bronchoconstriction at 50 to 240 mg/kg, id relative to control; format: functional, Canis lupus familiaris; conditions: dose mg/kg 50-240; route intraduodenal; outline: as §5
Canis familiaris [31] = experiment: Cardiotoxicity in spontaneously respiring dog assessed as degree of increase in heart rate at 0.3 to 2 mg/kg, iv relative to control; format: toxicity, organism-based, Canis lupus familiaris; design: dose 0.3-2 mg/kg, route intravenous; conditions: in vivo; outline: as §2
Canis familiaris [32] = experiment: Bronchodilator activity in dog assessed as time of inhibition of carbachol or histamine-induced bronchoconstriction at 0.3 to 2 mg/kg, iv relative to control; format: functional, Canis lupus familiaris; conditions: dose mg/kg 0.3-2; outline: as §5
Canis familiaris [33] = experiment: Bronchodilator activity in dog assessed as time of inhibition of carbachol or histamine-induced bronchoconstriction at 50 to 240 mg/kg, id relative to control; format: functional, Canis lupus familiaris; conditions: dose mg/kg 50-240; route intraduodenal; outline: as §5
Canis familiaris [34] = experiment: Cardiotoxicity in spontaneously respiring dog assessed as time of increase in heart rate at 125 to 250 mg/kg, it relative to control; format: toxicity, organism-based, Canis lupus familiaris; design: dose 125-250 mg/kg, route endotracheal; conditions: in vivo, inhaled_or_intranasal; outline: as §2
Canis familiaris [35] = experiment: Bronchodilator activity in dog assessed as degree of inhibition of carbachol or histamine-induced bronchoconstriction at 0.3 to 2 mg/kg, iv relative to control; format: functional, Canis lupus familiaris; conditions: dose mg/kg 0.3-2; outline: as §5
Canis familiaris [36] = experiment: Cardiotoxicity in spontaneously respiring dog assessed as degree of increase in heart rate at 125 to 150 mg/kg, it relative to control; format: toxicity, organism-based, Canis lupus familiaris; design: dose 125-150 mg/kg, route endotracheal; conditions: in vivo, inhaled_or_intranasal; outline: as §2

In the case of `COc1ccc(C(=O)Oc2ccc([C@@H](O)CNC(C)(C)C)cc2OC(C)=O)cc1.CS(=O)(=O)O`, the inhibition in vivo at 160 mg/kg (Canis familiaris [1]) is reported as > 70%, the “inhibition (INH)” value (Canis familiaris [2]) is reported as >70% and the Activity (Canis familiaris [3]) is reported as 20%. For the same molecule, the Activity (Canis familiaris [4]) was 20%, the Time (Canis familiaris [5]) was >5 h and the “inhibition (INH)” value (Canis familiaris [6]) was >70%. The Time (Canis familiaris [7]) was < 3 h, the Time (Canis familiaris [8]) was 2 h and the Time (Canis familiaris [9]) was >6 h. For the same molecule, the Activity (Canis familiaris [10]) was 5%, the Time (Canis familiaris [11]) was < 1 h and the Time (Canis familiaris [12]) was >4 h.

For `CC(C)(C)NC[C@H](O)c1ccc(O)c(O)c1`, the Time (Canis familiaris [13]) was 3 h, the Time (Canis familiaris [14]) was <2 h and the “inhibition (INH)” value (Canis familiaris [15]) was >70%. The “inhibition (INH)” value (Canis familiaris [16]) was 45%, the Activity (Canis familiaris [17]) was 40% and the Time (Canis familiaris [18]) was 3 h. The Activity (Canis familiaris [19]) was 20%, the Time (Canis familiaris [20]) was < 0.25 h and the “inhibition (INH)” value (Canis familiaris [21]) was >70%. The Time (Canis familiaris [22]) was >1 h, the Activity (Canis familiaris [23]) was 40% and the Time (Canis familiaris [24]) was 1 h.

`CC(C)NCC(O)c1ccc(O)c(O)c1` (stereo unspecified) [ISOPROTERENOL] was tested, and the “inhibition (INH)” value (Canis familiaris [25]) was >70%, the Time (Canis familiaris [26]) was < 0.25 h and the Time (Canis familiaris [27]) was 2 h. The Time (Canis familiaris [28]) was <1 h, the Activity (Canis familiaris [29]) was 40% and the “inhibition (INH)” value (Canis familiaris [30]) was 20%. For the same molecule, the Activity (Canis familiaris [31]) was > 60%, the Time (Canis familiaris [32]) was <1 h and the Time (Canis familiaris [33]) was <2 h. The Time (Canis familiaris [34]) was 1 h, the “inhibition (INH)” value (Canis familiaris [35]) was >70% and the Activity (Canis familiaris [36]) was 20%.
